Data as given in ChEMBL document CHEMBL1126752, “Synthesis and biological activity of cis-(3aR)-(-)-2,3,3a,4,5,9b-hexahydro- 3-propyl-1H-benz[e]indole-9-carboxamide: a potent and selective 5-HT1A receptor agonist with good oral availability” (J Med Chem, 1993).
Active and inactive are the calls of the source. The calls are words filed in the database; no cut-off is given here.

Assays:
[1] = target: T1, 5-hydroxytryptamine receptor 1A (Homo sapiens, UniProt P08908); test: Binding affinity against [3H]8-OH-DPAT-labeled 5-hydroxytryptamine 1A receptor sites in cloned CHO cells; type: cell-based
T1 sequence (P08908 whole entry): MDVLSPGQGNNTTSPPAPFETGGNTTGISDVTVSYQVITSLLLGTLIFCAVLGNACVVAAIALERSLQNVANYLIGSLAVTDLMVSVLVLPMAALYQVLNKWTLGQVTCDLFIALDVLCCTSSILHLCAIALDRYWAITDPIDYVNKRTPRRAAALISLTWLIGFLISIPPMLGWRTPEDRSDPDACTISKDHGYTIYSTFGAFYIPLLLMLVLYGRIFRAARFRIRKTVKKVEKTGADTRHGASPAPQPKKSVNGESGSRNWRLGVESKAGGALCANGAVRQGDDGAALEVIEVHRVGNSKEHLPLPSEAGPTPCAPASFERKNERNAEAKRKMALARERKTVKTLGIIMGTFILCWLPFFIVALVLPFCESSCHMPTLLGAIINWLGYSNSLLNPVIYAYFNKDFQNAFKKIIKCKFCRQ
Summary of the method: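 Competition binding against [3H]-8-OH-DPAT (85 Ci/mmol, 1.2 nM) using 11 dilutions of test compound. Receptor was cloned mammalian 5-HT1A expressed in CHO-K1 cells. IC50 from a one-site nonlinear least-squares fit, converted to Ki by Cheng-Prusoff. Ki reported ±SEM.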

[2] = (§1) Half-life time in rats; type: ADME, organism-based; conditions: rat, in vivo
Summary of the method: (§2)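 Male Sprague-Dawley rats (300 g) sampled from arterial catheters 24 h after surgery over 10-24 h. Dosing was 5 µmol/kg iv and 40 µmol/kg po, with oral rats fasted 18 h. Parent drug in blood measured by GC/MS after pH 11 dichloromethane extraction with internal standard, samples run in duplicate. Availability from po/iv AUC ratio (n = 4).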

Felis catus [3] = test: Maximum decrease in blood pressure observed following 1 mg/kg dose in anesthetized cat; type: functional; design: unit not given here
Summary of the method: (§3)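 Adult cats (2.5-4.0 kg) anesthetized with ketamine 11 mg/kg im then chloralose 80 mg/kg iv. Animals paralyzed with gallamine, ventilated, and kept at 37-38 °C. Blood pressure recorded via femoral artery. Sympathetic activity quantified by cumulative integration. Increasing doses given iv cumulatively at 20-min intervals.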

Felis catus [4] = test: Maximum decrease in sympathetic nerve discharge in anesthetized cat.; type: functional; summary of the method: as §3
Felis catus [5] = test: Percent arterial blood pressure at sympathetic nerve discharge in anesthetized cat; type: functional; summary of the method: as §3
Felis catus [6] = test: Inhibition of sympathetic nerve discharge (SND) in anesthetized cat; type: functional; summary of the method: as §3
Mus musculus [7] = test: Swimming activity of the treated mice/control mice at 39 umol/kg, sc; type: functional
Mus musculus [8] = test: Swimming activity of the treated mice/control mice at 1.2 umol/kg, sc; type: functional
Mus musculus [9] = test: Swimming activity of the treated mice/control mice at 12 umol/kg, sc (p < 0.001); type: functional
Mus musculus [10] = test: Swimming activity of the treated mice/control mice at 3.9 umol/kg, sc (p < 0.001); type: functional
Rattus norvegicus [11] = test: 5-HTP accumulation in corpus striatum of reserpinized rats following peroral administration; type: functional; conditions: po
Rattus norvegicus [12] = species on record: Rattus norvegicus; test: Inhibition of 5-HT1A cell firing in rats; type: functional
Summary of the method: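 Male Sprague-Dawley rats (280-330 g) under chloral hydrate anesthesia (400 mg/kg ip), drug given iv via femoral vein in distilled water. Dorsal raphe serotonergic neurons recorded extracellularly and confirmed histologically by dye deposit. Firing rate followed by integrated ratemeter.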

Rattus norvegicus [13] = test: 5-HTP accumulation in corpus striatum of reserpinized rats following subcutaneous administration.; type: functional; conditions: sc
Rattus norvegicus [14] = test: 5-HTP accumulation in hemispheres of reserpinized rats following peroral administration; type: functional; conditions: po
Rattus norvegicus [15] = test: 5-HTP accumulation in hemispheres of reserpinized rats following subcutaneous administration.; type: functional; conditions: sc
Rattus norvegicus [16] = test: 5-HTP accumulation in limbic system of reserpinized rats following peroral administration; type: functional; conditions: po
Rattus norvegicus [17] = test: 5-HTP accumulation in limbic system of reserpinized rats following subcutaneous administration; type: functional; conditions: sc
Rattus norvegicus [18] = test: In vivo motor activity at 12.5 umol/kg (po) in male rats expressed as accumulated counts/30 min (p < 0.001); type: functional
Rattus norvegicus [19] = test: In vivo motor activity at 12.5 umol/kg (sc) in male rats expressed as accumulated counts/30 min (p < 0.001); type: functional
Mus musculus [20] = test: Effect on hypothermia in mice following peroral administration; conditions: po
Mus musculus [21] = test: Effect on hypothermia in mice following subcutaneous administration; conditions: sc
[22] = Half-life in rats; type: ADME, organism-based; conditions: rat, in vivo; summary of the method: as §2
Felis catus [23] = test: Maximum decrease in sympathetic nerve discharge in anesthetized cat; type: functional
Summary of the method: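 Cats (2.5-4.0 kg) anesthetized with ketamine 11 mg/kg im then chloralose 80 mg/kg iv, paralyzed with gallamine and ventilated, rectal temperature kept at 37-38 °C. Increasing iv doses given cumulatively at 20-min intervals; sympathetic activity quantified by cumulative integration and expressed as percent of control.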

Mus musculus [24] = test: Swimming activity of the treated mice/control mice at 3.9 umol/kg, sc; type: functional
Rattus norvegicus [25] = test: 5-HTP accumulation in corpus striatum of reserpinized rats following subcutaneous administration; type: functional; conditions: sc
Rattus norvegicus [26] = test: 5-HTP accumulation in hemispheres of reserpinized rats following subcutaneous administration; type: functional; conditions: sc
Rattus norvegicus [27] = test: DOPA accumulation in corpus striatum of reserpinized rats following subcutaneous administration at highest dose tested (50 umol/kg); Inactive; type: functional, organism-based
Rattus norvegicus [28] = test: DOPA accumulation in hemispheres of reserpinized rats following subcutaneous administration at highest dose tested (50 umol/kg); Inactive; type: functional, organism-based
Rattus norvegicus [29] = test: DOPA accumulation in limbic system of reserpinized rats following subcutaneous administration at highest dose tested (50 umol/kg); Inactive; type: functional, organism-based
Rattus norvegicus [30] = species on record: Rattus norvegicus; test: Compound was tested for gross behavioral response in rats; partial 5-HT syndrome; type: functional, organism-based
Rattus norvegicus [31] = test: Oral availability obtained from blood plasma levels of the parent compound following 5 umol /kg intravenous and 40 umol /kg peroral administration; type: functional, organism-based; summary of the method: as §2
Mus musculus [32] = test: Swimming activity of the treated mice/control mice at 12 umol/kg, sc; type: functional
Rattus norvegicus [33] = test: In vivo motor activity at 50 umol/kg (sc) in male rats expressed as accumulated counts/30 min; type: functional
Mus musculus [34] = test: Swimming activity of the treated mice/control mice at 39 umol/kg, sc (p < 0.05); type: functional
[35] = as §1; type: ADME, organism-based; conditions: rat, in vivo; remark: listed apart in the source
Summary of the method: (§4)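 Male Sprague-Dawley rats (300 g) with arterial catheters, sampled from 24 h after surgery for 10-24 h; oral groups starved 18 h with free water. Blood levels measured by GC/MS with internal standard, samples run in duplicate. Availability from po vs iv AUC (n = 4), dosed 1 μmol/kg iv and 20 μmol/kg po.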

Mus musculus [36] = test: Swimming activity of the treated mice/control mice at 4.0 umol/kg, sc (p < 0.001); type: functional
Mus musculus [37] = test: Swimming activity of the treated mice/control mice at 41 umol/kg, sc (p < 0.001); type: functional
Rattus norvegicus [38] = test: In vivo motor activity at 0.2 umol/kg (sc) in male rats expressed as accumulated counts/30 min (p < 0.05); type: functional
Rattus norvegicus [39] = test: DOPA accumulation in corpus striatum of reserpinized rats following peroral administration at highest dose tested (50 umol/kg); Inactive; type: functional, organism-based
Rattus norvegicus [40] = test: DOPA accumulation in hemispheres of reserpinized rats following peroral administration at highest dose tested (50 umol/kg); Inactive; type: functional, organism-based
Rattus norvegicus [41] = test: DOPA accumulation in limbic system of reserpinized rats following peroral administration at highest dose tested (50 umol/kg); Inactive; type: functional, organism-based
Rattus norvegicus [42] = test: In vivo motor activity at 61 umol/kg (po) in male rats expressed as accumulated counts/30 min (p < 0.001); type: functional
Rattus norvegicus [43] = species on record: Rattus norvegicus; test: Compound was tested for gross behavioral response in rats; full-blown 5-HT syndrome; type: functional, organism-based
Rattus norvegicus [44] = test: Oral availability obtained from blood plasma levels of the parent compound following 1 uMol /kg intravenous and 20 umol /kg peroral administration; type: functional, organism-based; summary of the method: as §4
Rattus norvegicus [45] = test: In vivo motor activity at 10 umol/kg (po) in male rats expressed as accumulated counts/30 min (p < 0.05)
Mus musculus [46] = test: Swimming activity of the treated mice/control mice at 39 umol/kg, sc (p < 0.001); type: functional
Rattus norvegicus [47] = test: In vivo motor activity at 50 umol/kg (sc) in male rats expressed as accumulated counts/30 min (p < 0.01); type: functional

SMILES	Ki [1] [nM]	Max decrease (Felis catus [3])	BP (Felis catus [5]) [%]	ED50 (Felis catus [6]) [µmol/kg]	Swimming activity (Mus musculus [7])	Swimming activity (Mus musculus [8])	Swimming activity (Mus musculus [9])	Swimming activity (Mus musculus [10])	ED50 (Rattus norvegicus [11]) [µmol/kg]	ED50 (Rattus norvegicus [12]) [µmol/kg]	ED50 (Rattus norvegicus [14]) [µmol/kg]	ED50 (Rattus norvegicus [16]) [µmol/kg]	ED50 (Rattus norvegicus [17]) [µmol/kg]	Accumulated counts/30 min (Rattus norvegicus [19])	ED50 (Mus musculus [20]) [µmol/kg]	ED50 (Mus musculus [21]) [µmol/kg]	Max decrease (Felis catus [23])	ED50 (Rattus norvegicus [25]) [µmol/kg]	ED50 (Rattus norvegicus [26]) [µmol/kg]	Swimming activity (Mus musculus [32])	further results
CCCN1CC[C@H]2c3c(cccc3C(N)=O)CC[C@H]21 (stereo in doubt; (-)-3a)	1.9	52	83	0.049	1.1	1.5	7.1	4.7	< 0.2	0.023	0.28	0.23	0.28	249	2.8	0.4					half-life [2]: 120 min; Max decrease (Felis catus [4]): 0; ED50 (Rattus norvegicus [13]): 0.07 µmol/kg; ED50 (Rattus norvegicus [15]): 0.32 µmol/kg; Accumulated counts/30 min (Rattus norvegicus [18]): 173
CCCN1CCC2c3c(cccc3C(N)=O)CCC21 (racemic)	2.9	63	82	0.1	2.9		6.6			0.009			0.93	88	28	3.8	33	0.95	1.25		half-life [22]: 90 min; Swimming activity (Mus musculus [24]): 1.2; NA (Rattus norvegicus [27]): inactive; NA (Rattus norvegicus [28]): inactive; NA (Rattus norvegicus [29]): inactive; Response (Rattus norvegicus [30]): Partially active; bioavailability (Rattus norvegicus [31]): 70%
CCCN1CCC2c3c(cccc3C(N)=O)CC[C@@H]21 (single isomer, unassigned; (+)-3b)	> 1440				1.1															1.2	Accumulated counts/30 min (Rattus norvegicus [33]): 9
CCCN1CC[C@H]2c3c(cccc3C(N)=O)CC[C@H]21 (stereo in doubt; (-)-3b)	28																			0.7	Swimming activity (Mus musculus [34]): 1.7
CCCN(CCC)C1CCc2cccc(O)c2C1 (racemic) [8-OH-DPAT]		57	66	0.03		0.9 T/C	4.6 T/C		7.9	0.006	7.6	3	0.052		30	3	2	0.052	0.063		half-life [35]: 60 min; Swimming activity (Mus musculus [36]): 6.7 T/C; Swimming activity (Mus musculus [37]): 3.4 T/C; Accumulated counts/30 min (Rattus norvegicus [38]): 66; ED50 (Rattus norvegicus [39]): inactive; ED50 (Rattus norvegicus [27]): inactive; ED50 (Rattus norvegicus [40]): inactive; ED50 (Rattus norvegicus [28]): inactive; ED50 (Rattus norvegicus [41]): inactive; ED50 (Rattus norvegicus [29]): inactive; Accumulated counts/30 min (Rattus norvegicus [42]): 883; Response (Rattus norvegicus [43]): Active; bioavailability (Rattus norvegicus [44]): 2.4%; Accumulated counts/30 min (Rattus norvegicus [45]): 17
CCCN1CCC2c3c(cccc3C(N)=O)CC[C@@H]21 (single isomer, unassigned; (+)-3a)	17					1	4.7	4		> 1.2			1.8		28	8.9		1.6	5.2		Swimming activity (Mus musculus [46]): 8.3; Accumulated counts/30 min (Rattus norvegicus [47]): 17
